Measured values taken from ChEMBL document CHEMBL1138270, “Antimycobacterial activities of novel 1-(cyclopropyl/tert-butyl/4-fluorophenyl)-1,4-dihydro- 6-nitro-4-oxo-7-(substituted secondary amino)-1,8-naphthyridine-3-carboxylic acid” (J Med Chem, 2007).
In brackets after ≈: the same amount, converted by molar mass.

The molecules below were run on Mycobacterium tuberculosis (assay: Antimycobacterial activity against multi-drug-resistant Mycobacterium tuberculosis by agar dilution method).
Type: functional
Method in brief: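 MIC was determined by agar dilution, in duplicate.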
Molecule `CC1(C)COCN1c1nc2c(cc1[N+](=O)[O-])c(=O)c(C(=O)O)cn2C(C)(C)C` has an MIC of 0.1 µM (≈ 0.039 µg/mL).
`O=C(O)c1cn(-c2ccc(F)cc2)c2nc(N3CCN(C(c4ccccc4)c4ccc(Cl)cc4)CC3)c([N+](=O)[O-])cc2c1=O` (stereo not drawn) showed an MIC of 0.31 µM (≈ 0.19 µg/mL).
With `O=C(O)c1cn(-c2ccc(F)cc2)c2nc(N3CCC(O)(c4ccc(Cl)cc4)CC3)c([N+](=O)[O-])cc2c1=O` the MIC was 0.72 µM (≈ 0.388 µg/mL).
`CC(C)(C)n1cc(C(=O)O)c(=O)c2cc([N+](=O)[O-])c(N3CCC(N4CCCCC4)CC3)nc21` gave an MIC of 1.7 µM (≈ 0.778 µg/mL).
In the case of `O=C(O)c1cn(C2CC2)c2nc(N3CCC(n4c(=O)[nH]c5cc(Cl)ccc54)CC3)c([N+](=O)[O-])cc2c1=O`, the MIC is reported as 0.74 µM (≈ 0.388 µg/mL).
For `CC(C)(C)n1cc(C(=O)O)c(=O)c2cc([N+](=O)[O-])c(N3CCC(n4c(=O)[nH]c5cc(Cl)ccc54)CC3)nc21`, the MIC was 2.88 µM (≈ 1.56 µg/mL).
`CCN(CC)C(=O)C1CCCN(c2nc3c(cc2[N+](=O)[O-])c(=O)c(C(=O)O)cn3-c2ccc(F)cc2)C1` (stereo not drawn) was tested, and the MIC was 1.52 µM (≈ 0.777 µg/mL).
Molecule `CC(C)(C)n1cc(C(=O)O)c(=O)c2cc([N+](=O)[O-])c(N3CCN(Cc4ccc5c(c4)OCO5)CC3)nc21` has an MIC of 3.06 µM (≈ 1.56 µg/mL).
Work on `CC(C)(C)n1cc(C(=O)O)c(=O)c2cc([N+](=O)[O-])c(N3CCC4(CC3)OCCO4)nc21` yielded an MIC of 0.44 µM (≈ 0.19 µg/mL).
`CC(C)(C)NC(=O)C1c2ccccc2CCN1c1nc2c(cc1[N+](=O)[O-])c(=O)c(C(=O)O)cn2C1CC1` (stereo not drawn) gave an MIC of 6.19 µM (≈ 3.13 µg/mL).
`O=C(O)c1cn(-c2ccc(F)cc2)c2nc(N3CCSCC3)c([N+](=O)[O-])cc2c1=O` gave an MIC of 0.91 µM (≈ 0.392 µg/mL).
`CC(C)(C)n1cc(C(=O)O)c(=O)c2cc([N+](=O)[O-])c(N3CCSCC3)nc21` showed an MIC of 0.48 µM (≈ 0.188 µg/mL).
`CN1CCN(c2nc3c(cc2[N+](=O)[O-])c(=O)c(C(=O)O)cn3-c2ccc(F)cc2)CC1c1ccccc1` (stereo not drawn) gave an MIC of 0.18 µM (≈ 0.0906 µg/mL).
`CN1CCN(c2nc3c(cc2[N+](=O)[O-])c(=O)c(C(=O)O)cn3C(C)(C)C)CC1c1ccccc1` (stereo not drawn) was tested, and the MIC was 0.84 µM (≈ 0.391 µg/mL).
Work on `O=C(O)c1cn(C2CC2)c2nc(N3CCN(C(=O)C4COc5ccccc5O4)CC3)c([N+](=O)[O-])cc2c1=O` (stereo not drawn) yielded an MIC of 1.49 µM (≈ 0.777 µg/mL).
`CC1CN(c2nc3c(cc2[N+](=O)[O-])c(=O)c(C(=O)O)cn3C2CC2)CC(C)O1` (stereo not drawn) showed an MIC of 4.02 µM (≈ 1.56 µg/mL).
In the case of `O=C(O)c1cn(-c2ccc(F)cc2)c2nc(N3CCC(N4CCCCC4)CC3)c([N+](=O)[O-])cc2c1=O`, the MIC is reported as 1.57 µM (≈ 0.778 µg/mL).
Molecule `CC(C)(C)n1cc(C(=O)O)c(=O)c2cc([N+](=O)[O-])c(N3CCN(C(=O)C4COc5ccccc5O4)CC3)nc21` (stereo not drawn) has an MIC of 2.9 µM (≈ 1.56 µg/mL).
`O=C(O)c1cn(C2CC2)c2nc(N3CCN(C(=O)c4ccco4)CC3)c([N+](=O)[O-])cc2c1=O` showed an MIC of 3.44 µM (≈ 1.56 µg/mL).
In the case of `CC(C)(C)NC(=O)C1c2ccccc2CCN1c1nc2c(cc1[N+](=O)[O-])c(=O)c(C(=O)O)cn2C(C)(C)C` (stereo not drawn), the MIC is reported as 1.49 µM (≈ 0.777 µg/mL).
For `O=C(O)c1cn2c(n1)CN(c1nc3c(cc1[N+](=O)[O-])c(=O)c(C(=O)O)cn3C1CC1)CC2`, the MIC was 1.77 µM (≈ 0.779 µg/mL).
`CC(C)(C)n1cc(C(=O)O)c(=O)c2cc([N+](=O)[O-])c(N3CCN(C(=O)c4ccco4)CC3)nc21` showed an MIC of 3.32 µM (≈ 1.56 µg/mL).
Work on `O=C(O)c1cn(C2CC2)c2nc(N3CCN(Cc4ccc5c(c4)OCO5)CC3)c([N+](=O)[O-])cc2c1=O` yielded an MIC of 1.58 µM (≈ 0.78 µg/mL).
With `CC(C)(C)n1cc(C(=O)O)c(=O)c2cc([N+](=O)[O-])c(N3CCn4cc(C(=O)O)nc4C3)nc21` the MIC was 0.42 µM (≈ 0.192 µg/mL).
Molecule `COc1ccc(CC2C3=C(CCCC3)CCN2c2nc3c(cc2[N+](=O)[O-])c(=O)c(C(=O)O)cn3C2CC2)cc1` (stereo not drawn) has an MIC of 0.74 µM (≈ 0.393 µg/mL).
Molecule `CC1CN(c2nc3c(cc2[N+](=O)[O-])c(=O)c(C(=O)O)cn3-c2ccc(F)cc2)CC(C)O1` (stereo not drawn) has an MIC of 0.43 µM (≈ 0.19 µg/mL).
`O=C(O)c1cn2c(n1)CN(c1nc3c(cc1[N+](=O)[O-])c(=O)c(C(=O)O)cn3-c1ccc(F)cc1)CC2` showed an MIC of 0.38 µM (≈ 0.188 µg/mL).
With `O=C(O)c1cn(-c2ccc(F)cc2)c2nc(N3CCN(C(=O)c4ccco4)CC3)c([N+](=O)[O-])cc2c1=O` the MIC was 1.54 µM (≈ 0.781 µg/mL).
`O=C(O)c1cn(-c2ccc(F)cc2)c2nc(N3CCC(n4c(=O)[nH]c5cc(Cl)ccc54)CC3)c([N+](=O)[O-])cc2c1=O` was tested, and the MIC was 0.62 µM (≈ 0.359 µg/mL).
Work on `CC(C)(C)NC(=O)C1c2ccccc2CCN1c1nc2c(cc1[N+](=O)[O-])c(=O)c(C(=O)O)cn2-c1ccc(F)cc1` (stereo not drawn) yielded an MIC of 1.39 µM (≈ 0.778 µg/mL).
`CC(C)(C)n1cc(C(=O)O)c(=O)c2cc([N+](=O)[O-])c(N3CCC(O)(c4ccc(Cl)cc4)CC3)nc21` gave an MIC of 1.56 µM (≈ 0.781 µg/mL).
Work on `COc1c(N2CCNC(C)C2)c(F)cc2c(=O)c(C(=O)O)cn(C3CC3)c12` (stereo not drawn) [GATIFLOXACIN] yielded an MIC of 8.34 µM (≈ 3.13 µg/mL).
For `NNC(=O)c1ccncc1` [ISONIAZID], the MIC was 45.6 µM (≈ 6.25 µg/mL).
